In ChEMBL document CHEMBL4825777, “Tripeptides as Integrin-Linked Kinase Modulating Agents Based on a Protein-Protein Interaction with α-Parvin” (ACS Med Chem Lett, 2021) one finds Activity and inhibition data, which are given here for 8 compounds.

Structures are written as SMILES. Activity calls are given as the source filed them. The calls are words filed in the database; no cut-off is given here. Non-standard residues stand in square brackets, D forms with d. Residues, ends and D or L forms follow the SMILES beside them. 2Nal = N[C@@H](Cc1ccc2ccccc2c1)C(=O)O

In data set [1] the target is T1, Scaffold protein ILK (Homo sapiens) (UniProt Q13418).
T1 sequence (whole entry): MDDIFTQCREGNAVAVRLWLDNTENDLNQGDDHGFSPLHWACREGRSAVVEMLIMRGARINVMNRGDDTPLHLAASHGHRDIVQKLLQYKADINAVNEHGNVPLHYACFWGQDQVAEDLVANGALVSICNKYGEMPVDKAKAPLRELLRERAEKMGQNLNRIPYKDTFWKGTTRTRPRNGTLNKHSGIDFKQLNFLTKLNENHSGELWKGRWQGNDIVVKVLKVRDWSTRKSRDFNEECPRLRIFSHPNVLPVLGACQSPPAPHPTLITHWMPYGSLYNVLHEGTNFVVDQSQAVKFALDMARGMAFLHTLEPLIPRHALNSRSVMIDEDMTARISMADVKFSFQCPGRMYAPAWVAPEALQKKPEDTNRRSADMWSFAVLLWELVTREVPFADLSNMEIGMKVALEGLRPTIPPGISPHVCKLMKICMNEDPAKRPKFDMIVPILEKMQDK
Description: Induction of ILK (unknown origin).

Data set [2] deals with Mesangial cell. As to the kind of experiment: Induction of F-actin polymerization in human mesangial cells assessed as increase in F-actin levels measured after 24 hrs by Alexa 568-phalloidin based confocal microscopy. The procedure, abridged:
(§1)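 Human mesangial cells incubated 24 h with compound at 50 μM, or with buffer as control. Cells stained with Alexa 568 phalloidin and F-actin examined by confocal microscopy. F-actin amount measured in three independent assays; mean ± SEM expressed as percent of control values; p < 0.05 vs control.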

The target of data set [3] is T1, Scaffold protein ILK (Homo sapiens). As to the kind of experiment: Inhibition of ILK (unknown origin).
A short description of data set [4]: Cytotoxicity against human mesangial cells assessed as reduction in cell viability at 1 to 100 uM incubated for 24 hrs by MTT assay. The format is cell-based. Conditions: dose 1-100 µM.
Data set [5] deals with Mesangial cell. Description: Induction of F-actin polymerization in human mesangial cells ILK siRNA assessed as increase in phalloidin content at 50 uM measured after 24 hrs by Alexa 568-phalloidin based confocal microscopy relative to control. Conditions: filed as activator. The procedure, abridged: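 Human mesangial cells transfected with ILK siRNA, or scrambled siRNA as transfection control; cells then held in buffer (control) or compound at 50 μM for 24 h. Stained with Alexa 568 phalloidin and imaged by confocal microscopy. F-actin quantified in three independent assays; mean ± SEM as percentage vs control, p < 0.05 vs control.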

For data set [6], the system named is Mesangial cell. Description: Induction of F-actin polymerization in human mesangial cells assessed as F-actin levels at 50 uM measured after 24 hrs by Alexa 568-phalloidin based confocal microscopy. The conditions noted are these: filed as activator. The procedure, abridged: as §1
Data set [7] addresses T1, Scaffold protein ILK (Homo sapiens). Description: Modulation of ILK in human mesangial cells assessed as reduction in AKT phosphorylation at Ser473 residue at 50 uM measured upto 90 mins by Western blot analysis. It is filed as cell-based. Conditions: Mesangial cell, time min <=90.
Data set [8] shares this target. Description: Modulation of ILK in human mesangial cells assessed as reduction in GSK-3beta phosphorylation at ser9 residue at 50 uM measured upto 90 mins by Western blot analysis. The conditions noted are these: Mesangial cell, time min <=90. It is filed as cell-based. (In general: Immunoblotting shows a protein as a band on a membrane.)

Regarding `CC(=O)N[C@@H](Cc1ccc(O)cc1)C(=O)N[C@@H](Cc1ccccc1)C(=O)N[C@H](C(=O)O)C(C)C` (Ac-Tyr-Phe-Val-OH), the outcome (in data set [1]; in the data set on Mesangial cell [2]) was inactive.

In the case of `COC(=O)[C@@H](NC(=O)[C@H](Cc1ccc2ccccc2c1)NC(=O)[C@H](Cc1ccc(O)cc1)NC(C)=O)C(C)C` (Ac-Tyr-[2Nal]-Val-OMe), the outcome in data set [1] was inactive. The inhibition entry in data set [3] was “Active”.

Take `COC(=O)[C@@H](NC(=O)[C@H](Cc1ccccc1)NC(=O)[C@H](C)NC(C)=O)C(C)C` (Ac-Ala-Phe-Val-OMe): the result in data set [1] was inactive. Further, the Activity entry in data set [4] is “Non-Toxic”; with Mesangial cell [5], 59%.

For `COC(=O)[C@@H](NC(=O)[C@H](C)NC(=O)[C@H](Cc1ccc(O)cc1)NC(C)=O)C(C)C` (Ac-Tyr-Ala-Val-OMe), the result in data set [1] was inactive.

Regarding `COC(=O)[C@H](CO)NC(=O)[C@H](Cc1ccc2ccccc2c1)NC(=O)[C@H](Cc1ccc(O)cc1)NC(C)=O` (Ac-Tyr-[2Nal]-Ser-OMe), in data set [1], the outcome was inactive. In data set [3], the inhibition result was “Active”.

In the case of `COC(=O)[C@H](CO)NC(=O)[C@H](Cc1ccccc1)NC(=O)[C@H](Cc1ccc(O)cc1)NC(C)=O` (Ac-Tyr-Phe-Ser-OMe), the outcome in data set [1] was inactive.

For `COC(=O)[C@H](C)NC(=O)[C@H](Cc1ccccc1)NC(=O)[C@H](Cc1ccc(O)cc1)NC(C)=O` (Ac-Tyr-Phe-Ala-OMe), the outcome in data set [1] was inactive.

For `COC(=O)[C@@H](NC(=O)[C@H](Cc1ccccc1)NC(=O)[C@H](Cc1ccc(O)cc1)NC(C)=O)C(C)C` (Ac-Tyr-Phe-Val-OMe), the result in data set [1], in data set [7] and in data set [8] was inactive. For the same compound, the result in the data set on Mesangial cell [6] was Active. For the same compound, the Activity entry in data set [4] was “Non-Toxic”; in the data set with Mesangial cell [5] it was 100%.
